# Reference: ChEMBL document CHEMBL3286116, “Synthesis, biological evaluation and structure-activity correlation study of a series of imidazol-based compounds as Candida albicans inhibitors” (Eur J Med Chem, 2014)
# Columns and labels:
# Assay type in all cases: functional
# [1] = system: Candida albicans; assay: Antifungal activity against Candida albicans ATCC 90028 after 48 hrs by CLSI broth microdilution method; conditions: ATCC 90028, 48 h
# Summary of the method: (§1)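 Yeast CLSI broth microdilution (M27-A3). Compounds dissolved in DMSO at 100× the top test concentration, then diluted as serial two-fold dilutions in RPMI 1640 to final 0.125–64. Inoculum was 1.0–1.5 × 10^3 cells mL−1, incubated at 35 °C and read for growth at 48 h. MIC is the lowest concentration giving ≥50% growth inhibition versus growth control. Reported as the median of five replicates and as the geometric mean.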
# [2] = system: Candida albicans; assay: Antifungal activity against Candida albicans ATCC 20891 after 48 hrs by CLSI broth microdilution method; conditions: ATCC 20891, 48 h; summary of the method: as §1
# [3] = system: Candida albicans; assay: Antifungal activity against Candida albicans PMC 1011 after 48 hrs by CLSI broth microdilution method; conditions: PMC 1011, 48 h; summary of the method: as §1
# [4] = system: Pichia kudriavzevii; assay: Antifungal activity against Candida krusei DSM 6128 after 48 hrs by CLSI broth microdilution method; conditions: DSM 6128, 48 h; summary of the method: as §1
# [5] = system: Pichia kudriavzevii; assay: Antifungal activity against Candida krusei PMC 0613 after 48 hrs by CLSI broth microdilution method; conditions: PMC 0613, 48 h; summary of the method: as §1
# [6] = system: Candida tropicalis; assay: Antifungal activity against Candida tropicalis PMC 0910 after 48 hrs by CLSI broth microdilution method; conditions: PMC 0910, 48 h; summary of the method: as §1
# [7] = system: Candida tropicalis; assay: Antifungal activity against Candida tropicalis DSM 11953 after 48 hrs by CLSI broth microdilution method; conditions: DSM 11953, 48 h; summary of the method: as §1
# [8] = system: Candida parapsilosis; assay: Antifungal activity against Candida parapsilosis DSM 11224 after 48 hrs by CLSI broth microdilution method; conditions: Lodderomyces parapsilosis, DSM 11224, 48 h; summary of the method: as §1
# [9] = system: Candida parapsilosis; assay: Antifungal activity against Candida parapsilosis ATCC 22019 after 48 hrs by CLSI broth microdilution method; conditions: Lodderomyces parapsilosis, ATCC 22019, 48 h; summary of the method: as §1
# [10] = system: Nakaseomyces glabratus; assay: Antifungal activity against Candida glabrata PMC 0805 after 48 hrs by CLSI broth microdilution method; conditions: PMC 0805, 48 h; summary of the method: as §1
# [11] = system: Nakaseomyces glabratus; assay: Antifungal activity against Candida glabrata PMC 0807 after 48 hrs by CLSI broth microdilution method; conditions: PMC 0807, 48 h; summary of the method: as §1
# [12] = system: Cryptococcus neoformans; assay: Antifungal activity against Cryptococcus neoformans PMC 2123 after 72 hrs by CLSI broth microdilution method; conditions: PMC 2123, 72 h
# Summary of the method: (§2)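 Cryptococcus neoformans tested by CLSI broth microdilution in RPMI 1640, with serial two-fold dilutions from DMSO stocks at 100× the top concentration, final 0.125–64. Inoculum was 1.0–1.5 × 10^3 cells mL−1 at 35 °C, with growth read at 72 h. MIC is the lowest concentration with ≥50% growth inhibition versus control. Median of five replicates, plus geometric mean.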
# [13] = system: Cryptococcus neoformans; assay: Antifungal activity against Cryptococcus neoformans PMC 2136 after 72 hrs by CLSI broth microdilution method; conditions: PMC 2136, 72 h; summary of the method: as §2
# [14] = system: Cryptococcus neoformans; assay: Antifungal activity against Cryptococcus neoformans PMC 2115 after 72 hrs by CLSI broth microdilution method; conditions: PMC 2115, 72 h; summary of the method: as §2
# [15] = system: Cryptococcus neoformans; assay: Antifungal activity against Cryptococcus neoformans PMC 2103 after 72 hrs by CLSI broth microdilution method; conditions: PMC 2103, 72 h; summary of the method: as §2
# [16] = system: Cryptococcus neoformans; assay: Antifungal activity against Cryptococcus neoformans PMC 2107 after 72 hrs by CLSI broth microdilution method; conditions: PMC 2107, 72 h; summary of the method: as §2
# [17] = system: Cryptococcus neoformans; assay: Antifungal activity against Cryptococcus neoformans PMC 2102 after 72 hrs by CLSI broth microdilution method; conditions: PMC 2102, 72 h; summary of the method: as §2
# [18] = system: Cryptococcus neoformans; assay: Antifungal activity against Cryptococcus neoformans DSM 11959 after 72 hrs by CLSI broth microdilution method; conditions: DSM 11959, 72 h; summary of the method: as §2
# [19] = system: Cryptococcus neoformans; assay: Antifungal activity against Cryptococcus neoformans PMC 2111 after 72 hrs by CLSI broth microdilution method; conditions: PMC 2111, 72 h; summary of the method: as §2
# [20] = system: Trichophyton mentagrophytes; assay: Antifungal activity against Trichophyton mentagrophytes DSM 4870 after 72 hrs by CLSI broth microdilution method; conditions: DSM 4870, 72 h
# Summary of the method: (§3)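 Dermatophytes tested by CLSI broth microdilution for filamentous fungi (M38-A2). Serial two-fold dilutions of DMSO-dissolved compound in RPMI 1640, final 0.125–64. Inoculum was 0.4–5 × 10^4 CFU mL−1, incubated at 35 °C and read at 72 h. MIC80 is the lowest concentration giving ≥80% growth inhibition versus growth control. Median of five replicates, plus geometric mean.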
# [21] = system: Trichophyton mentagrophytes; assay: Antifungal activity against Trichophyton mentagrophytes PMC 6515 after 72 hrs by CLSI broth microdilution method; conditions: PMC 6515, 72 h; summary of the method: as §3
# [22] = system: Trichophyton mentagrophytes; assay: Antifungal activity against Trichophyton mentagrophytes PMC 6531 after 72 hrs by CLSI broth microdilution method; conditions: PMC 6531, 72 h; summary of the method: as §3
# [23] = system: Trichophyton mentagrophytes; assay: Antifungal activity against Trichophyton mentagrophytes PMC 6509 after 72 hrs by CLSI broth microdilution method; conditions: PMC 6509, 72 h; summary of the method: as §3
# [24] = system: Trichophyton mentagrophytes; assay: Antifungal activity against Trichophyton mentagrophytes PMC 6503 after 72 hrs by CLSI broth microdilution method; conditions: PMC 6503, 72 h; summary of the method: as §3
# [25] = system: Trichophyton mentagrophytes; assay: Antifungal activity against Trichophyton mentagrophytes PMC 6552 after 72 hrs by CLSI broth microdilution method; conditions: PMC 6552, 72 h; summary of the method: as §3
# [26] = system: Nannizzia gypsea; assay: Antifungal activity against Microsporum gypseum PMC 7303 after 72 hrs by CLSI broth microdilution method; conditions: PMC 7303, 72 h; summary of the method: as §3
# [27] = system: Nannizzia gypsea; assay: Antifungal activity against Microsporum gypseum PMC 7331 after 72 hrs by CLSI broth microdilution method; conditions: PMC 7331, 72 h; summary of the method: as §3
# [28] = system: Nannizzia gypsea; assay: Antifungal activity against Microsporum gypseum DSM 3824 after 72 hrs by CLSI broth microdilution method; conditions: DSM 3824, 72 h; summary of the method: as §3
# [29] = system: Candida albicans; assay: Antifungal activity against Candida albicans ATCC 24433 after 48 hrs by CLSI broth microdilution method; conditions: ATCC 24433, 48 h; summary of the method: as §1
# [30] = system: Candida albicans; assay: Antifungal activity against Candida albicans ATCC 3153 after 48 hrs by CLSI broth microdilution method; conditions: ATCC 3153, 48 h; summary of the method: as §1
# [31] = system: Candida albicans; assay: Antifungal activity against Candida albicans ATCC 10231 after 48 hrs by CLSI broth microdilution method; conditions: ATCC 10231, 48 h; summary of the method: as §1
# [32] = system: Candida albicans; assay: Antifungal activity against Candida albicans ATCC 76615 after 48 hrs by CLSI broth microdilution method; conditions: ATCC 76615, 48 h; summary of the method: as §1
# [33] = system: Candida albicans; assay: Antifungal activity against Candida albicans ATCC 10261 after 48 hrs by CLSI broth microdilution method; conditions: ATCC 10261, 48 h; summary of the method: as §1
MIC50 [1],MIC50 [2],MIC50 [3],MIC50 [4],MIC50 [5],MIC50 [6],MIC50 [7],MIC50 [8],MIC50 [9],MIC50 [10],MIC50 [11],MIC50 [12],MIC50 [13],MIC50 [14],MIC50 [15],MIC50 [16],MIC50 [17],MIC50 [18],MIC50 [19],MIC80 [20],Structure (SMILES),also measured
32 mg/L,64 mg/L,128 mg/L,128 mg/L,128 mg/L,128 mg/L,128 mg/L,128 mg/L,128 mg/L,128 mg/L,128 mg/L,32 mg/L,128 mg/L,128 mg/L,128 mg/L,32 mg/L,128 mg/L,128 mg/L,128 mg/L,128 mg/L,O=C(OC(Cn1ccnc1)c1ccc(Cl)cc1)N1CCN(C(=O)c2ccco2)CC1 (configuration not stated),MIC80 [21]: 128 mg/L; MIC80 [22]: 128 mg/L; MIC80 [23]: 128 mg/L; MIC80 [24]: 128 mg/L; MIC80 [25]: 128 mg/L; MIC80 [26]: 128 mg/L; MIC80 [27]: 128 mg/L; MIC80 [28]: 128 mg/L; MIC50 [29]: 128 mg/L; MIC50 [30]: 32 mg/L; MIC50 [31]: 64 mg/L; MIC50 [32]: 64 mg/L; MIC50 [33]: 32 mg/L
8 mg/L,8 mg/L,8 mg/L,64 mg/L,16 mg/L,32 mg/L,128 mg/L,4 mg/L,16 mg/L,64 mg/L,64 mg/L,128 mg/L,16 mg/L,64 mg/L,8 mg/L,16 mg/L,32 mg/L,16 mg/L,16 mg/L,64 mg/L,O=C(OC(Cn1ccnc1)c1ccc(F)cc1)N1CCN(c2ccc([N+](=O)[O-])cc2)CC1 (configuration not stated),MIC80 [21]: 64 mg/L; MIC80 [22]: 64 mg/L; MIC80 [23]: 64 mg/L; MIC80 [24]: 32 mg/L; MIC80 [25]: 32 mg/L; MIC80 [26]: 32 mg/L; MIC80 [27]: 32 mg/L; MIC80 [28]: 64 mg/L; MIC50 [29]: 32 mg/L; MIC50 [30]: 16 mg/L; MIC50 [31]: 32 mg/L; MIC50 [32]: 128 mg/L; MIC50 [33]: 8 mg/L
4 mg/L,8 mg/L,4 mg/L,16 mg/L,4 mg/L,16 mg/L,32 mg/L,2 mg/L,16 mg/L,8 mg/L,32 mg/L,16 mg/L,2 mg/L,16 mg/L,2 mg/L,1 mg/L,8 mg/L,4 mg/L,8 mg/L,32 mg/L,O=C(OC(Cn1ccnc1)c1ccc(F)cc1)N1CCN(c2ncccc2[N+](=O)[O-])CC1 (configuration not stated),MIC80 [21]: 32 mg/L; MIC80 [22]: 32 mg/L; MIC80 [23]: 64 mg/L; MIC80 [24]: 32 mg/L; MIC80 [25]: 32 mg/L; MIC80 [26]: 64 mg/L; MIC80 [27]: 32 mg/L; MIC80 [28]: 32 mg/L; MIC50 [29]: 8 mg/L; MIC50 [30]: 16 mg/L; MIC50 [31]: 16 mg/L; MIC50 [32]: 64 mg/L; MIC50 [33]: 8 mg/L
2 mg/L,8 mg/L,16 mg/L,128 mg/L,16 mg/L,64 mg/L,128 mg/L,4 mg/L,8 mg/L,64 mg/L,64 mg/L,64 mg/L,8 mg/L,32 mg/L,8 mg/L,8 mg/L,16 mg/L,8 mg/L,8 mg/L,64 mg/L,O=C(OC(Cn1ccnc1)c1ccc(Cl)cc1)N1CCN(c2ccc([N+](=O)[O-])cc2)CC1 (configuration not stated),MIC80 [21]: 32 mg/L; MIC80 [22]: 32 mg/L; MIC80 [23]: 32 mg/L; MIC80 [24]: 64 mg/L; MIC80 [25]: 32 mg/L; MIC80 [26]: 32 mg/L; MIC80 [27]: 16 mg/L; MIC80 [28]: 64 mg/L; MIC50 [29]: 32 mg/L; MIC50 [30]: 16 mg/L; MIC50 [31]: 16 mg/L; MIC50 [32]: 128 mg/L; MIC50 [33]: 8 mg/L
